In ChEMBL document CHEMBL1145864, “Synthesis and structure-activity relationship of a new series of COX-2 selective inhibitors: 1,5-diarylimidazoles” (J Med Chem, 2003):

Experiments:
Rattus norvegicus [1] = test: In vivo anti-inflammatory activity determined by rat carrageenan paw edema method at 10 mg/kg perorally; format: functional; conditions: route oral
Rattus norvegicus [2] = test: In vivo anti-inflammatory activity by air pouch model at 1 mg/kg perorally in rat.; format: functional; conditions: route oral
Method in brief: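 Rat air pouch: sterile air (20 mL) was injected subcutaneously, with 10 mL refills every 2 days. On day 7, 2 mL of 1% lambda-carrageenan in saline was injected into the pouch. Compound was given orally (suspension in 1% CMC/Tween-80, 10 mL/kg) 0.5 h before carrageenan. At 6 h, exudate was collected and centrifuged, and supernatant PGE2 was measured by ELISA.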

[3] = biological target: Prostaglandin G/H synthase 1 (Homo sapiens, UniProt P23219); format: cell-based, U-937
[4] = Half life of compound was determined at 1 mg/kg intravenous administration in rat; format: ADME, organism-based; set-up: dose 1 mg/kg, route intravenous; conditions: in vivo
[5] = biological target: T1, Prostaglandin G/H synthase 2 (Homo sapiens) (UniProt P35354); conditions: Blood; at 10 µM
T1 sequence (whole entry): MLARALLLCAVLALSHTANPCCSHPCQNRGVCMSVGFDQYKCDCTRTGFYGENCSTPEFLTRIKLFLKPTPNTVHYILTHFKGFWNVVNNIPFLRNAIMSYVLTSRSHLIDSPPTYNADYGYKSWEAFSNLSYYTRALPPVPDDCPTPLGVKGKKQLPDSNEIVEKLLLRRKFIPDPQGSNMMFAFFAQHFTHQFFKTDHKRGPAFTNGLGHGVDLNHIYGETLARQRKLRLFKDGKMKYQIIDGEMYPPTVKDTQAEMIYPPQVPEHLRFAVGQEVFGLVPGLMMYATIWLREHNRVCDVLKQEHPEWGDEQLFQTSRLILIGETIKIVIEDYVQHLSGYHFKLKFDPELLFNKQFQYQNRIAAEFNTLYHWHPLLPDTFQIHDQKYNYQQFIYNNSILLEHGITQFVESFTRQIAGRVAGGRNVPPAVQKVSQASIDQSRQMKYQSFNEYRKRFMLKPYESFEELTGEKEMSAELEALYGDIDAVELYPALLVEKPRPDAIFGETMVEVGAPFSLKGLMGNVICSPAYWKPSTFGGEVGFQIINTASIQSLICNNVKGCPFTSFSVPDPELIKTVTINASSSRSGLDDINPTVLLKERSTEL

[6] = biological target: T1, Prostaglandin G/H synthase 2 (Homo sapiens); conditions: Blood; at 1 µM

Sequence of Prostaglandin G/H synthase 1 (P23219 whole entry): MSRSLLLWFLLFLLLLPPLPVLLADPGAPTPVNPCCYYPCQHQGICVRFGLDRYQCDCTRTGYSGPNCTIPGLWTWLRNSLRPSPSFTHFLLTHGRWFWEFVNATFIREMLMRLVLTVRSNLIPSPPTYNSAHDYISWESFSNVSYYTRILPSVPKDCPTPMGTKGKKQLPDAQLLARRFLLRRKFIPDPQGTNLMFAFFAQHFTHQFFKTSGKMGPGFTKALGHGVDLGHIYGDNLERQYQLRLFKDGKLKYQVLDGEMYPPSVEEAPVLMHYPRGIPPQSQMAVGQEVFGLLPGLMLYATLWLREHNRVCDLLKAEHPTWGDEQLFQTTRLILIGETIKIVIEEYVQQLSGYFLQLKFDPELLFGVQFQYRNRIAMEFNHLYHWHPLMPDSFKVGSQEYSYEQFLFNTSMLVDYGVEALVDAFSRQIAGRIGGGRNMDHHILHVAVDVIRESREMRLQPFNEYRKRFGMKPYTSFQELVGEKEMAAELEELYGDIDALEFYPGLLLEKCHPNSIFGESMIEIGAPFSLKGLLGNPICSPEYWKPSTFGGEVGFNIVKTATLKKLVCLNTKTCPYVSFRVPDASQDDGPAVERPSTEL

| SMILES | inhibition in vivo at 10 mg/kg (Rattus norvegicus [1]) [%] | inhibition in vivo at 1 mg/kg (Rattus norvegicus [2]) [%] | IC50 [3] [µM] | half-life [4] [h] | inhibition [5] [%] | inhibition [6] [%] |
| --- | --- | --- | --- | --- | --- | --- |
| CS(=O)(=O)c1ccc(-n2cnc(Cl)c2-c2ccccc2)cc1 | 29.2 | 83.2 | > 10 | 17 | 96 | 82.6 |
| CCOc1ccc(-c2c(Cl)ncn2-c2ccc(S(N)(=O)=O)cc2)cc1Cl | 18.5 | – | 15.5 | – | 99.9 | 26.8 |
| COc1c(Cl)cc(-c2c(Cl)ncn2-c2ccc(S(C)(=O)=O)cc2)cc1Cl | 16.5 | – | > 10 | – | 99.8 | 37.3 |
| CCOc1ccc(-c2c(Cl)ncn2-c2ccc(S(N)(=O)=O)cc2)cc1F | 30.3 | – | 76 | – | 100 | 57 |
| Cc1ccc(-c2c(Cl)ncn2-c2ccc(S(C)(=O)=O)cc2)cc1 | 21.6 | 65.5 | > 10 | 1.7 | 100 | 90.5 |
| CCSc1ccc(-c2c(Cl)ncn2-c2ccc(S(C)(=O)=O)cc2)cc1 | 12.3 | – | > 10 | – | 97.3 | 76.7 |
| CCCOc1ccc(-c2c(Cl)ncn2-c2ccc(S(C)(=O)=O)cc2)cc1 | – | – | > 10 | – | – | 0 |
| CSc1ccc(-c2c(Cl)ncn2-c2ccc(S(C)(=O)=O)cc2)cc1 | 21.7 | – | 0.9 | – | 88.5 | 49 |
| NS(=O)(=O)c1ccc(-n2cnc(Cl)c2-c2ccccc2)cc1 | 36.3 | 96.3 | 5.1 | 2.9 | 59.5 | – |
| CS(=O)(=O)c1ccc(-n2cnc(Cl)c2-c2ccccc2F)cc1 | 21.5 | – | 100 | – | 100 | 66.2 |
| COc1cc(-c2c(Cl)ncn2-c2ccc(S(C)(=O)=O)cc2)ccc1C | 9.2 | – | > 10 | – | 100 | 77.1 |
| CS(=O)(=O)c1ccc(-n2cnc(Cl)c2-c2ccc3c(c2)CCO3)cc1 | 29 | – | 0.11 | – | 65.5 | 69.9 |
| CS(=O)(=O)c1ccc(-c2cnc(C=O)n2-c2ccc(F)cc2)cc1 | 27.5 | – | > 10 | – | 70.9 | – |
| Cc1ccc(-c2c(Cl)ncn2-c2ccc(S(C)(=O)=O)cc2)cc1F | 22.6 | 18.5 | > 10 | – | 100 | 75.1 |
| CCOc1ccc(-c2c(Cl)ncn2-c2ccc(S(C)(=O)=O)cc2)cc1F | 14.1 | – | > 10 | – | 95.2 | 96.5 |
| NS(=O)(=O)c1ccc(-n2cnc(Cl)c2-c2ccc(Cl)nc2)cc1 | 18.1 | – | > 10 | – | 97.6 | 19.6 |
| CS(=O)(=O)c1ccc(-n2cnc(Cl)c2-c2ccc(N)cc2)cc1 | 15.3 | – | > 10 | – | 71.6 | – |
| CS(=O)(=O)c1ccc(-n2cnc(Br)c2-c2ccc(F)cc2)cc1 | – | 91.4 | > 10 | – | 100 | 85.2 |

| SMILES | inhibition in vivo at 10 mg/kg (Rattus norvegicus [1]) [%] | inhibition in vivo at 1 mg/kg (Rattus norvegicus [2]) [%] | IC50 [3] [µM] | half-life [4] [h] | inhibition [5] [%] | inhibition [6] [%] |
| --- | --- | --- | --- | --- | --- | --- |
| CS(=O)(=O)c1ccc(-n2cnc(Cl)c2-c2ccc(Cl)cc2)cc1 | 9.1 | – | > 10 | – | 100 | 88.4 |
| CS(=O)(=O)c1ccc(-c2cnc(Cl)n2-c2ccc(F)cc2)cc1 | 20.4 | 55.2 | > 10 | – | 100 | 85.6 |
| COc1ccc(-c2c(Cl)ncn2-c2ccc(S(C)(=O)=O)cc2)cc1C | 21.4 | 75.6 | > 10 | – | 100 | 100 |
| Cc1ncn(-c2ccc(S(C)(=O)=O)cc2)c1-c1ccc(F)cc1 | – | 45 | > 10 | – | 86.5 | 34.5 |
| COc1ccc(-c2c(Cl)ncn2-c2ccc(S(C)(=O)=O)cc2)c(F)c1 | 33 | – | 0.11 | – | 100 | 100 |
| COc1ccc(-c2c(Cl)ncn2-c2ccc(S(N)(=O)=O)cc2)cc1Cl | 24 | – | 1.2 | – | 99.9 | – |
| COc1ccc(-c2c(Cl)ncn2-c2ccc(S(C)(=O)=O)cc2)cc1 | 33.4 | – | 1.3 | – | 100 | 100 |
| CS(=O)(=O)c1ccc(-n2cnc(Cl)c2-c2ccc(F)cc2F)cc1 | 8.6 | – | 23.8 | – | 100 | 79.6 |
| CCCc1ccc(-c2c(Cl)ncn2-c2ccc(S(C)(=O)=O)cc2)cc1 | 0 | – | > 10 | – | 91.9 | 60 |
| CC(C)c1ccc(-c2c(Cl)ncn2-c2ccc(S(C)(=O)=O)cc2)cc1 | 17 | – | > 10 | – | 100 | 70 |
| CS(=O)(=O)c1ccc(-n2cnc(Cl)c2-c2cccc(F)c2)cc1 | 22.8 | – | > 10 | – | 100 | 51.9 |
| CS(=O)(=O)c1ccc(-n2cnc(Cl)c2-c2cccnc2)cc1 | 19 | – | > 10 | – | 100 | 74.9 |
| CCOc1ccc(-c2c(Cl)ncn2-c2ccc(S(C)(=O)=O)cc2)cc1Cl | 2 | – | > 10 | – | 100 | 47.7 |
| CS(=O)(=O)c1ccc(-c2cnc(Br)n2-c2ccc(F)cc2)cc1 | 40.4 | 35.5 | > 10 | – | 92.8 | 56.2 |
| CCOc1ccc(-c2c(Cl)ncn2-c2ccc(S(C)(=O)=O)cc2)cc1 | 16.3 | – | > 10 | – | 100 | 100 |
| Cc1ncc(-c2ccc(S(C)(=O)=O)cc2)n1-c1ccc(F)cc1 | 21.7 | – | > 10 | – | 68 | – |
| Cc1nc(Cl)c(-c2ccc(F)cc2)n1-c1ccc(S(C)(=O)=O)cc1 | – | – | > 10 | – | 27.5 | – |
| NS(=O)(=O)c1ccc(-n2cnc(Cl)c2-c2ccc(F)cc2)cc1 | 38.6 | 93.2 | 3.1 | 17 | 61.4 | – |
